The test system of test [1] is Canis familiaris. The test is described as follows: The percentage change of the duration of action potential at 75% repolarization was measured before and after the administration at 1.0 ug/mL. In kind it is functional, Canis lupus familiaris. Summed up: (§1)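 Canine right-ventricular Purkinje fibers (mongrel dogs 7–11 kg, thiopental-anesthetized) superfused with Tyrode's (pH 7.5, 36 °C, gassed 95% O2/5% CO2). Compounds diluted from 1 mM water stock and added cumulatively. Readings taken 20 min after solution exchange. Result given as percent change in action potential duration.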

The test system of test [2] is Canis familiaris. The test is described as follows: Percentage change of the duration of action potential at 75% repolarization was measured before and after the administration at 10.0 ug/mL. In kind it is functional, Canis lupus familiaris. The method in brief: as §1
The test system of test [3] is Canis familiaris. The test is described as follows: The percentage change of the duration of action potential at 75% repolarization was measured before and after the administration at 3.0 ug/mL. In kind it is functional, Canis lupus familiaris. The method in brief: as §1
The subject of test [4] is Canis familiaris. The test is described as follows: The prolongation effect of the atrial and ventricular effective refractory period was measured before and after the administration at 0.3 mg/kg. The format is functional, Canis lupus familiaris, Cardiac atrium. Summed up: (§2)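 In vivo, mongrel dogs of either sex (7–13 kg), anesthetized with pentobarbital sodium 30 mg/kg iv. Left femoral artery cannulated for arterial pressure, femoral vein for drug dosing. Effective refractory period measured before and after administration.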

Test [5] has as its system Canis familiaris. The experiment in a line: The prolongation effect of the atrial and ventricular effective refractory period was measured before and after the administration at 3 mg/kg. In kind it is functional, Canis lupus familiaris, Cardiac atrium. The method in brief: as §2
Test [6] deals with Canis familiaris. The test is described as follows: The prolongation effect of the atrial and ventricular effective refractory period was measured before and after the administration at 1.0 mg/kg.

As to `CSc1ccc(OCCCN2CCN(c3cc(=O)n(C)c(=O)n3C)CC2)cc1.Cl`, the figures for the APD75 with Canis familiaris [1], in the test on Canis familiaris [2] and with Canis familiaris [3] were 4%, 25% and 13%, respectively. For the same compound, the ERP with Canis familiaris [4] was determined as 0%; with Canis familiaris [5], 15.4%; in the test with Canis familiaris [6] it was 7.7%.

These data come from ChEMBL document CHEMBL1125548, “Synthesis and pharmacological studies of N-substituted 6-[(2-aminoethyl)amino]-1,3-dimethyl-2,4(1H,3H)-pyrimidinediones, novel class III antiarrhythmic agents” (1992).
